From ChEMBL document CHEMBL5329174, “Discovery of benzoxazole-thiazolidinone hybrids as promising antibacterial agents against Staphylococcus aureus and Enterococcus species” (RSC Med Chem, 2023)

Experiments:
[1] = system: Enterococcus faecium; experiment: Antibacterial activity against vancomycin-resistant Enterococcus faecium NR 31903 assessed as inhibition of bacterial growth
[2] = system: Staphylococcus aureus; experiment: Antibacterial activity against vancomycin-resistant Staphylococcus aureus VRS 1 assessed as reduction in bacterial growth; assay type: functional
In short: (§1)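 CLSI broth microdilution in cation-supplemented Mueller–Hinton broth II. Starter cultures were grown overnight at 37 °C with shaking from a single MHA colony, then diluted by OD600 to ~10^6 CFU/mL. Compounds came from 10 mg/mL DMSO stocks and were tested two-fold from 64 to 0.5 mg/L. Plates were incubated 37 °C for 18–24 h. MIC was taken as the lowest concentration with no visible growth. Three independent runs, each in duplicate.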

[3] = system: Escherichia coli; experiment: Antibacterial activity against Escherichia coli ATCC 25922 assessed as reduction in bacterial growth; assay type: functional
In short: (§2)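 CLSI broth microdilution in cation-supplemented Mueller–Hinton broth II; overnight starter cultures (37 °C, shaking, 18–24 h) adjusted by OD600 to ~10^6 CFU/mL. Compounds dosed from DMSO stocks (10 mg/mL stock) as two-fold dilutions, 64–0.5 mg/L. Plates held 37 °C, 18–24 h. MIC = lowest concentration without visible growth. Three independent runs, each in duplicate.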

[4] = system: Staphylococcus aureus; experiment: Antibacterial activity against methicilin-resistant Staphylococcus aureus NRS 198 assessed as reduction in bacterial growth; assay type: functional
In short: as §1

[5] = system: Enterococcus faecalis; experiment: Antibacterial activity against vancomycin-susceptible Enterococcus faecalis NR 31888 assessed as inhibition of bacterial growth incubated for 18 to 24 hrs by broth microdilution assay; assay type: functional; conditions: time 18-24 hrs
In short: as §2

[6] = Selectivity index, ratio of CC50 for cytotoxicity against african green monkey Vero cells assessed as reduction in cell viability to MIC for antibacterial activity against Staphylococcus aureus ATCC 29213 assessed as reduction in bacterial growth; assay type: toxicity, cell-based; conditions: read-out: Selectivity Index
[7] = system: Staphylococcus aureus; experiment: Antibacterial activity against methicilin-resistant Staphylococcus aureus NRS 186 assessed as reduction in bacterial growth; assay type: functional
In short: as §1

[8] = system: Enterococcus faecalis; experiment: Antibacterial activity against vancomycin-susceptible Enterococcus faecalis NR 31887 assessed as inhibition of bacterial growth incubated for 18 to 24 hrs by broth microdilution assay; assay type: functional; conditions: time 18-24 hrs
In short: as §2

[9] = system: Staphylococcus aureus; experiment: Antibacterial activity against methicilin-resistant Staphylococcus aureus NRS 194 assessed as reduction in bacterial growth; assay type: functional
In short: as §1

[10] = system: Staphylococcus aureus; experiment: Antibacterial activity against methicilin-resistant Staphylococcus aureus NRS 192 assessed as reduction in bacterial growth; assay type: functional
In short: as §1

[11] = system: Enterococcus faecium; experiment: Antibacterial activity against vancomycin-resistant Enterococcus faecium NR 31909 assessed as inhibition of bacterial growth
[12] = system: Staphylococcus aureus; experiment: Antibacterial activity against vancomycin-resistant Staphylococcus aureus VRS 12 assessed as reduction in bacterial growth; assay type: functional
In short: as §1

[13] = system: Staphylococcus aureus; experiment: Antibacterial activity against Staphylococcus aureus ATCC 29213 assessed as reduction in bacterial growth; assay type: functional
In short: as §2

[14] = system: Pseudomonas aeruginosa; experiment: Antibacterial activity against Pseudomonas aeruginosa ATCC 27853 assessed as reduction in bacterial growth; assay type: functional
In short: as §2

[15] = system: Acinetobacter baumannii; experiment: Antibacterial activity against Acinetobacter baumannii BAA-1605 assessed as reduction in bacterial growth; assay type: functional
In short: as §2

[16] = system: Staphylococcus aureus; experiment: Antibacterial activity against methicilin-resistant Staphylococcus aureus NRS 193 assessed as reduction in bacterial growth; assay type: functional
In short: as §1

[17] = system: Staphylococcus aureus; experiment: Antibacterial activity against methicilin-resistant Staphylococcus aureus NRS 119 assessed as reduction in bacterial growth; assay type: functional
In short: as §1

[18] = system: Enterococcus faecalis; experiment: Antibacterial activity against vancomycin-susceptible Enterococcus faecalis NR 31884 assessed as inhibition of bacterial growth incubated for 18 to 24 hrs by broth microdilution assay; assay type: functional; conditions: time 18-24 hrs
In short: as §2

[19] = system: Enterococcus faecalis; experiment: Antibacterial activity against vancomycin-susceptible Enterococcus faecalis NR 31886 assessed as inhibition of bacterial growth incubated for 18 to 24 hrs by broth microdilution assay; assay type: functional; conditions: time 18-24 hrs
In short: as §2

[20] = system: Enterococcus faecalis; experiment: Antibacterial activity against vancomycin-susceptible Enterococcus faecalis NR 31885 assessed as inhibition of bacterial growth incubated for 18 to 24 hrs by broth microdilution assay; assay type: functional; conditions: time 18-24 hrs
In short: as §2

[21] = system: Staphylococcus aureus; experiment: Antibacterial activity against methicilin-resistant Staphylococcus aureus NRS 191 assessed as reduction in bacterial growth; assay type: functional
In short: as §1

[22] = system: Staphylococcus aureus; experiment: Antibacterial activity against methicilin-resistant Staphylococcus aureus NRS 100 assessed as reduction in bacterial growth; assay type: functional
In short: as §1

[23] = system: Klebsiella pneumoniae; experiment: Antibacterial activity against Klebsiella pneumoniae BAA-1705 assessed as reduction in bacterial growth; assay type: functional
In short: as §2

[24] = Cytotoxicity against african green monkey Vero cells assessed as reduction in cell viability incubated for 72 hrs by MTT assay; assay type: toxicity, cell-based; conditions: chlorocebus sabaeus
In short: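 Vero (ATCC CCL-81) cells seeded at ~10^3 per well, 37 °C, 5% CO2. After 24 h, compound added at 100–12.5 μg/mL for 72 h. MTT then given for 4 h at 37 °C, formazan dissolved in DMSO, absorbance read at 540 nm. CC50 taken as the concentration giving 50% viability loss; doxorubicin as positive control; triplicate.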

[25] = system: Staphylococcus aureus; experiment: Antibacterial activity against methicilin-resistant Staphylococcus aureus NRS 129 assessed as reduction in bacterial growth; assay type: functional
In short: as §1

[26] = system: Staphylococcus aureus; experiment: Antibacterial activity against vancomycin-resistant Staphylococcus aureus VRS 4 assessed as reduction in bacterial growth; assay type: functional
In short: as §1

[27] = system: Enterococcus faecium; experiment: Antibacterial activity against vancomycin-resistant Enterococcus faecium NR 31912 assessed as inhibition of bacterial growth
[28] = system: Staphylococcus aureus; experiment: Bactericidal activity against Staphylococcus aureus ATCC 29213 incubated for 24 hrs by time-kill assay; assay type: functional, organism-based
In short: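 Time-kill: S. aureus ATCC 29213 at ~10^6 CFU/mL in MHBII, exposed to 1× and 10× MIC, 37 °C with shaking for 24 h. Surviving CFU/mL plotted over time; mean of replicate experiments in duplicate.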

O=C1N/C(=N\c2nc3ccccc3o2)S/C1=C\c1ccc(O)cc1
8 µg/mL: MIC [8]
1 µg/mL: MIC [7] | MIC [22]
4 µg/mL: MIC [1]
> 40 µg/mL: CC50 at 72 h [24]
> 20: selectivity ratio [6]
16 µg/mL: MIC [5] | MIC [18] | MIC [19] | MIC [20]
0.25 µg/mL: MIC [11] | MIC [27]
> 64 µg/mL: MIC [3] | MIC [14] | MIC [15] | MIC [23]
2 µg/mL: MIC [2] | MIC [4] | MIC [9] | MIC [10] | MIC [12] | MIC [13] | MIC [16] | MIC [17] | MIC [21] | MIC [25] | MIC [26]

O=C1N/C(=N\c2nc3ccccc3o2)S/C1=C\c1cccc(O)c1
> 40 µg/mL: CC50 at 72 h [24]
> 20: selectivity ratio [6]
0.25 µg/mL: MIC [11] | MIC [27]
4 µg/mL: MIC [1]
2 µg/mL: MIC [2] | MIC [4] | MIC [9] | MIC [10] | MIC [12] | MIC [13] | MIC [16] | MIC [17] | MIC [21] | MIC [25] | MIC [26]
1 µg/mL: MIC [7] | MIC [22]
> 64 µg/mL: MIC [3] | MIC [14] | MIC [15] | MIC [23]
16 µg/mL: MIC [5] | MIC [18] | MIC [19] | MIC [20]
8 µg/mL: MIC [8]

O=C1N/C(=N\c2nc3ccccc3o2)S/C1=C\c1cc(Cl)ccc1O
0.5 µg/mL: MIC [7] | MIC [12] | MIC [21] | MIC [22] | MIC [25]
active: Activity [28] Dose-Dependent Effect
> 20: selectivity ratio [6]
0.125 µg/mL: MIC [11] | MIC [27]
4 µg/mL: MIC [5] | MIC [18] | MIC [19] | MIC [20]
> 20 µg/mL: CC50 at 72 h [24]
1 µg/mL: MIC [1] | MIC [2] | MIC [4] | MIC [9] | MIC [10] | MIC [13] | MIC [16] | MIC [17] | MIC [26]
> 64 µg/mL: MIC [3] | MIC [14] | MIC [15] | MIC [23]
2 µg/mL: MIC [8]

O=C1N/C(=N\c2nc3ccccc3o2)S/C1=C\c1cc(Br)ccc1O
> 64 µg/mL: MIC [3] | MIC [14] | MIC [15] | MIC [23]
4 µg/mL: MIC [5] | MIC [18] | MIC [19] | MIC [20]
2 µg/mL: MIC [8]
0.125 µg/mL: MIC [11] | MIC [27]
> 20: selectivity ratio [6]
active: Activity [28] Dose-Dependent Effect
0.5 µg/mL: MIC [7] | MIC [12] | MIC [21] | MIC [22] | MIC [25]
1 µg/mL: MIC [1] | MIC [2] | MIC [4] | MIC [9] | MIC [10] | MIC [13] | MIC [16] | MIC [17] | MIC [26]
> 20 µg/mL: CC50 at 72 h [24]
